Experiments:
[1] = system: HCT-116; test: Growth inhibition of human HCT116 cells at 10 uM after 48 hrs by MTT assay; format: functional; settings: HCT-116, 48 h, read-out: GI
How it was run: (§1)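 Cells from ECACC are kept in RPMI-1640 with 10% FCS and 1% penicillin at 37 °C in 5% CO2. They are seeded at 3×10^3 cells/well and dosed after 24 h from filter-sterilized DMSO stocks, then treated for 48 h. MTT (2.5 mg/mL in PBS) is added, formazan is dissolved in DMSO, and A570 is read. Viability is given as % of untreated.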

[2] = system: Bacillus subtilis; test: Antibacterial activity against Bacillus subtilis MTCC 2063 after 24 hrs by tube dilution method; format: functional
[3] = system: MCF7; test: Growth inhibition of human MCF7 cells at 50 uM after 48 hrs by MTT assay; format: functional; settings: MCF7, 48 h, read-out: GI; how it was run: as §1
[4] = system: Aspergillus niger; test: Antifungal activity against Aspergillus niger MTCC 8184 after 7 days by tube dilution method; format: functional
How it was run: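 Tube (serial) dilution MIC in Sabouraud dextrose broth I.P., 25 °C for 7 days. Results are recorded as MIC and reported as pMIC in mM.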

[5] = system: MCF7; test: Growth inhibition of human MCF7 cells at 10 uM after 48 hrs by MTT assay; format: functional; settings: MCF7, 48 h, read-out: GI; how it was run: as §1
[6] = system: A549; test: Growth inhibition of human A549 cells at 50 uM after 48 hrs by MTT assay; format: functional; settings: A549, 48 h, read-out: GI; how it was run: as §1
[7] = system: Escherichia coli; test: Antibacterial activity against Escherichia coli MTCC 1652 after 24 hrs by tube dilution method; format: functional
[8] = system: PC-3; test: Growth inhibition of human PC3 cells at 10 uM after 48 hrs by MTT assay; format: functional; settings: PC-3, 48 h, read-out: GI; how it was run: as §1
[9] = system: PC-3; test: Growth inhibition of human PC3 cells at 50 uM after 48 hrs by MTT assay; format: functional; settings: PC-3, 48 h, read-out: GI; how it was run: as §1
[10] = system: HCT-116; test: Growth inhibition of human HCT116 cells at 50 uM after 48 hrs by MTT assay; format: functional; settings: HCT-116, 48 h, read-out: GI; how it was run: as §1
[11] = system: Staphylococcus aureus; test: Antibacterial activity against Staphylococcus aureus MTCC 2901 after 24 hrs by tube dilution method; format: functional
[12] = system: Candida albicans; test: Antifungal activity against Candida albicans MTCC 227 after 48 hrs by tube dilution method; format: functional
[13] = system: A549; test: Growth inhibition of human A549 cells at 10 uM after 48 hrs by MTT assay; format: functional; settings: A549, 48 h, read-out: GI; how it was run: as §1
[14] = system: A549; test: Growth inhibition of human A549 cells after 48 hrs by MTT assay; format: functional, cell-based; how it was run: as §1
[15] = system: HCT-116; test: Growth inhibition of human HCT116 cells after 48 hrs by MTT assay; format: functional, cell-based; how it was run: as §1
[16] = system: MCF7; test: Growth inhibition of human MCF7 cells after 48 hrs by MTT assay; format: functional, cell-based; how it was run: as §1

Compound | inhibition of growth at 10 µM [1] [%] | -logMIC [2] | inhibition of growth at 50 µM [3] [%] | -logMIC [4] | inhibition of growth at 10 µM [5] [%] | inhibition of growth at 50 µM [6] [%] | -logMIC [7] | inhibition of growth at 10 µM [8] [%] | inhibition of growth at 50 µM [9] [%] | inhibition of growth at 50 µM [10] [%] | -logMIC [11] | -logMIC [12] | inhibition of growth at 10 µM [13] [%] | growth inhibition (GI) [14] | growth inhibition (GI) [15] | growth inhibition (GI) [16]
O=[N+]([O-])c1ccc(C2=NC(c3ccccc3)c3c(ccc4ccccc34)O2)cc1 (stereo unspecified) | 4 | 1.78 | 42 | 1.48 | 34 | 43 | 1.78 | 6 | 8 | 14 | 1.78 | 1.78 | 17 |  |  | 
Fc1ccc(C2=NC(c3ccc(F)cc3)c3c(ccc4ccccc34)O2)cc1 (stereo unspecified) | 5 | 1.77 | 50 | 1.47 | 36 | 50 | 1.47 | 22 | 29 | 51 | 2.07 | 1.77 | 20 | Dose-dependent effect | Dose-dependent effect | Dose-dependent effect
COc1ccc(C2=NC(c3ccc(C)cc3)c3c(ccc4ccccc34)O2)cc1 (stereo unspecified) | 7 | 1.78 | 39 | 1.48 | 36 | 36 | 2.08 | 1 | 10 | 14 | 1.78 | 1.78 | 15 |  |  | 
Cc1ccc(C2=NC(c3ccccc3)c3c(ccc4ccccc34)O2)cc1 (stereo unspecified) | 8 | 1.45 | 46 | 1.45 | 36 | 43 | 2.05 | 14 | 20 | 38 | 1.75 | 1.75 | 19 |  |  | 
Cc1ccc(C2N=C(c3ccc(Cl)cc3)Oc3ccc4ccccc4c32)cc1 (stereo unspecified) | 3 | 1.79 | 37 | 1.49 | 21 | 28 | 0.88 | 8 | 13 | 6 | 1.49 | 1.79 | 16 |  |  | 
c1ccc(C2=NC(c3ccccc3)c3c(ccc4ccccc34)O2)cc1 (stereo unspecified) | 5 | 2.03 | 37 | 1.43 | 26 | 36 | 2.33 | 1 | 16 | 22 | 1.43 | 1.73 | 19 |  |  | 
Clc1ccc(C2=NC(c3ccc(Cl)cc3)c3c(ccc4ccccc34)O2)cc1 (stereo unspecified) | 2 | 1.81 | 38 | 1.51 | 16 | 54 | 2.11 | 1 | 2 | 10 | 1.51 | 1.81 | 28 |  |  | 
Cc1ccc(C2N=C(c3ccccc3)Oc3ccc4ccccc4c32)cc1 (stereo unspecified) | 2 | 1.75 | 32 | 1.45 | 17 | 37 | 2.35 | 1 | 3 | 8 | 1.45 | 1.75 | 17 |  |  | 
COc1ccc(C2=NC(c3ccc(OC)cc3)c3c(ccc4ccccc34)O2)cc1 (stereo unspecified) | 27 | 2.1 | 26 | 1.5 | 22 | 35 | 2.1 | 17 | 19 | 29 | 1.5 | 1.8 | 22 |  |  | 
Cc1ccc(C2=NC(c3ccc(C)cc3)c3c(ccc4ccccc34)O2)cc1 (stereo unspecified) | 19 | 2.07 | 37 | 1.46 | 30 | 36 | 1.46 | 1 | 5 | 24 | 1.46 | 1.76 | 17 |  |  | 
OC(Cn1cncn1)(Cn1cncn1)c1ccc(F)cc1F [FLUCONAZOLE] |  |  |  | 2.64 |  |  |  |  |  |  |  | 2.64 |  |  |  | 
Brc1ccc(C2=NC(c3ccccc3)c3c(ccc4ccccc34)O2)cc1 (stereo unspecified) | 6 | 1.82 | 39 | 1.52 | 27 | 40 | 1.52 | 4 | 11 | 29 | 1.52 | 1.82 | 23 |  |  | 
O=C(O)c1cn(C2CC2)c2cc(N3CCNCC3)c(F)cc2c1=O [CIPROFLOXACIN] |  | 2.61 |  |  |  |  | 2.61 |  |  |  | 2.61 |  |  |  |  | 
Cc1ccc(C2N=C(c3ccc(F)cc3)Oc3ccc4ccccc4c32)cc1 (stereo unspecified) | 18 | 2.07 | 44 | 1.47 | 20 | 44 | 2.07 | 5 | 19 | 23 | 1.47 | 1.77 | 16 |  |  | 
Cc1ccc(C2N=C(c3ccc([N+](=O)[O-])cc3)Oc3ccc4ccccc4c32)cc1 (stereo unspecified) | 7 | 1.8 | 40 | 1.5 | 35 | 41 | 1.8 | 8 | 12 | 21 | 1.8 | 1.8 | 13 |  |  | 
Clc1ccc(C2=NC(c3ccccc3)c3c(ccc4ccccc34)O2)cc1 (stereo unspecified) | 3 | 1.77 | 39 | 1.47 | 27 | 38 | 2.37 | 9 | 19 | 29 | 1.77 | 1.77 | 17 |  |  | 
Cc1ccc(C2N=C(c3ccc(Br)cc3)Oc3ccc4ccccc4c32)cc1 (stereo unspecified) | 2 | 1.83 | 33 | 1.53 | 26 | 32 | 1.83 | 0 | 2 | 10 | 1.83 | 1.83 | 13 |  |  | 
COc1ccc(C2=NC(c3ccccc3)c3c(ccc4ccccc34)O2)cc1 (stereo unspecified) | 8 | 1.77 | 42 | 1.47 | 37 | 43 | 2.37 | 19 | 23 | 14 | 1.77 | 1.77 | 19 |  |  | 

— ChEMBL document CHEMBL2086288, “Synthesis, antimicrobial and cytotoxicity study of 1,3-disubstituted-1H-naphtho[1,2-e][1,3]oxazines” (2012)
